# Published values gathered from unrelated publications.
# Lines come from different studies, so protocols differ.
# Target: Ephrin type-A receptor 7 (EPHA7, Homo sapiens, UniProt Q15375)
SMILES,observed,action,method,tested at,endpoint,result
Cn1cncc1[C@@](O)(COc1ccc(C#N)cc1-c1ccc(OC(F)(F)F)cc1)c1ccc(C#N)cc1,cell-free assay,,competition with immobilised ligand,1 µM,remaining binding,100%
Cc1nn(C)cc1-c1nc2c(N3CCN(Cc4ccc(Cl)cc4)CC3)c(Cl)cnc2[nH]1,binding,,competition with immobilised ligand,1 µM,remaining binding,100%
O=c1[nH]c2ccccc2n1C1CCN(Cc2ccc(-c3[nH]c4cc5ncnc5cc4nc3-c3ccccc3)cc2)CC1,cell-free assay,,,0.5 µM,remaining signal,109%
COc1ncccc1-c1cnn2ccc(N3CCN(C(=O)OC(C)C)CC3)nc12,binding,,competition with immobilised ligand,1 µM,remaining binding,100%
N#CC1(c2ccccn2)CCN(Cc2cc(C(=O)O)c(=O)n3ccccc23)CC1,cell-free assay,,competition with immobilised ligand,1 µM,remaining binding,100%
COc1cc(Nc2ncc(F)c(Nc3ccc4c(n3)NC(=O)C(C)(C)O4)n2)cc(OC)c1OC,binding,,competition with immobilised ligand,10 µM,inhibition,100%
Cn1cc(-c2cccc(N3CCc4c(sc5c4CC(C)(C)C5)C3=O)c2CO)cc(Nc2ccncn2)c1=O,enzyme activity,inhibitor,,1 µM,inhibition,83%
CC(C)(C)c1cc(C=C(C#N)C#N)cc(Br)c1O,enzyme activity,inhibitor,,0.5 µM,remaining activity,107%
Cn1cc(-c2cc(F)cc(N3CCn4c(cc5c4CCCC5)C3=O)c2CO)cc(Nc2ccc(N3CCN(C4COC4)CC3)cn2)c1=O,enzyme activity,inhibitor,,0.1 µM,inhibition,13%
Nc1ncc(-c2nc(N3CCOCC3)nc(N3CCOCC3)n2)c(C(F)F)n1,cell-free assay,,competition with immobilised ligand,10 µM,remaining binding,86%
